In ChEMBL document CHEMBL1154475, “1,3,4-Oxadiazole/thiadiazole and 1,2,4-triazole derivatives of biphenyl-4-yloxy acetic acid: synthesis and preliminary evaluation of biological properties” (Eur J Med Chem, 2008):

Experiments:
Rattus norvegicus [1] = test: Antiinflammatory activity in Wistar rat assessed as inhibition of carrageenan-induced paw edema administered orally at equimolar oral dose relative to 10 mg/kg flurbiprofen measured after 3 hrs of carrageenan challenge; type: functional
In short: (§1)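 Adult Wistar rats of either sex, 150–200 g, n=6 per group, fasted 24 h with water allowed. Dosed orally in 0.5% CMC 1 h before 0.1 ml of 1% carrageenan in saline was injected subplantar into the right hind paw. Paw volume was read by plethysmometer at baseline, 3 h and 4 h. % inhibition = (Vc − Vt)/Vc × 100. ANOVA with Dunnett's test.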

Rattus norvegicus [2] = test: Antiinflammatory activity in Wistar rat assessed as inhibition of carrageenan-induced paw edema administered orally at equimolar oral dose relative to 10 mg/kg flurbiprofen measured after 4 hrs of carrageenan challenge; type: functional; in short: as §1
Mus musculus = test: Analgesic activity in Swiss albino mouse assessed as inhibition of tail withdrawal administered orally at equimolar oral dose relative to 10 mg/kg flurbiprofen after 4 hrs; type: functional
In short: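 Tail immersion in Swiss albino mice of either sex, 25–30 g, n=6 per group, dosed orally as a suspension in 0.5% w/v CMC. The lower 5 cm of the tail was dipped in water held at 55 ± 0.5 °C. Reaction time (s) to tail withdrawal was recorded before dosing and 4 h after, with a 10 s cut-off.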

Rattus norvegicus [3] = test: Gastrointestinal toxicity in rat assessed as gastric mucosal damage severity index administered at equimolar oral dose relative to 30 mg/kg flurbiprofen; type: organism-based, Gastric mucosa; design: dose 30 mg/kg, route oral; details: in vivo
In short: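 Wistar rats, n=6 per group, food withdrawn 24 h before oral dosing in 0.5% CMC, then given normal diet for 17 h before sacrifice. Stomachs were opened along the greater curvature and scored under a magnifier (0.5 redness to 3.0 for >5 ulcers). Severity index = mean treated score minus mean control score.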

Rattus norvegicus [4] = organism: Rattus norvegicus; test: Inhibition of lipid peroxidation in rat assessed as malondialdehyde level per 100 mg of tissue; type: functional, organism-based
In short: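 Gastric mucosa taken from the ulcerogenicity rats was scraped, weighed (100 mg) and homogenized in ice-cold 1.15% KCl. SDS, acetate buffer pH 3.5 and 0.8% TBA were added and the mixture heated at 95 °C for 60 min. It was extracted with n-butanol:pyridine (15:1), centrifuged, and the organic layer read at 532 nm. Results given as nmol MDA/100 mg tissue (ε 1.56 × 10⁵ cm⁻¹ M⁻¹).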

Rattus norvegicus [5] = test: Hepatotoxicity in po dosed Wistar albino rat assessed as serum glutamate oxaloacetate transaminase activity administered at equimolar oral dose relative to 10 mg/kg flurbiprofen after 15 days; type: toxicity, organism-based; design: dose 10 mg/kg, route oral; details: in vivo, 360 h
In short: (§2)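 Wistar albino rats of either sex, 150–200 g, n=6 per group, given oral doses in 0.5% w/v CMC once daily for 15 days; controls received vehicle. Retro-orbital blood was clotted 45 min at room temperature and serum separated by centrifugation at 2500 rpm for 15 min for the biochemical assays. ANOVA with Dunnett's test against control.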

Rattus norvegicus [6] = test: Hepatotoxicity in po dosed Wistar albino rat assessed as serum glutamate pyruvate transaminase activity administered at equimolar oral dose relative to 10 mg/kg flurbiprofen after 15 days; type: toxicity, organism-based; design: dose 10 mg/kg, route oral; details: in vivo, 360 h; in short: as §2
Rattus norvegicus [7] = test: Hepatotoxicity in po dosed Wistar albino rat assessed as total protein content administered at equimolar oral dose relative to 10 mg/kg flurbiprofen after 15 days; type: toxicity, organism-based; design: dose 10 mg/kg, route oral; details: in vivo, 360 h; in short: as §2
Rattus norvegicus [8] = test: Hepatotoxicity in po dosed Wistar albino rat assessed as total albumin content administered at equimolar oral dose relative to 10 mg/kg flurbiprofen after 15 days; type: toxicity, organism-based; design: dose 10 mg/kg, route oral; details: in vivo, 360 h; in short: as §2

CC(C)Cc1ccc(C(C)c2nnc(COc3ccc(-c4ccccc4)cc3)o2)cc1 (configuration not stated)
inhibition in vivo (Rattus norvegicus [1]): 77.3% | inhibition in vivo (Rattus norvegicus [2]): 79.5% | inhibition in vivo (Mus musculus): 72.8% | UI (Rattus norvegicus [3]): 0.75 | Activity (Rattus norvegicus [4]): 5.28 nmol | Activity (Rattus norvegicus [5]): 141.09 U/ml | Activity (Rattus norvegicus [6]): 29.17 U/ml | Activity (Rattus norvegicus [7]): 1.92 g/dL | Activity (Rattus norvegicus [8]): 1.72 g/dL

c1ccc(-c2ccc(OCc3nnc(-c4ccccc4)o3)cc2)cc1
inhibition in vivo (Rattus norvegicus [1]): 18.2% | inhibition in vivo (Rattus norvegicus [2]): 18.2%

Cc1ccccc1Nc1nnc(COc2ccc(-c3ccccc3)cc2)s1
inhibition in vivo (Rattus norvegicus [1]): 25% | inhibition in vivo (Rattus norvegicus [2]): 29.5%

Sc1nnc(COc2ccc(-c3ccccc3)cc2)n1-c1ccc(Br)cc1
inhibition in vivo (Rattus norvegicus [1]): 31.8% | inhibition in vivo (Rattus norvegicus [2]): 31.8%

Cc1ccc(-n2c(S)nnc2COc2ccc(-c3ccccc3)cc2)c(C)c1
inhibition in vivo (Rattus norvegicus [1]): 54.5% | inhibition in vivo (Rattus norvegicus [2]): 54.5%

CCCCn1c(S)nnc1COc1ccc(-c2ccccc2)cc1
inhibition in vivo (Rattus norvegicus [1]): 75% | inhibition in vivo (Rattus norvegicus [2]): 81.8% | inhibition in vivo (Mus musculus): 58.2% | UI (Rattus norvegicus [3]): 0.666 | Activity (Rattus norvegicus [4]): 5.19 nmol | Activity (Rattus norvegicus [5]): 138 U/ml | Activity (Rattus norvegicus [6]): 22.67 U/ml | Activity (Rattus norvegicus [7]): 1.82 g/dL | Activity (Rattus norvegicus [8]): 0.71 g/dL

Brc1ccc(Nc2nnc(COc3ccc(-c4ccccc4)cc3)s2)cc1
inhibition in vivo (Rattus norvegicus [1]): 63.6% | inhibition in vivo (Rattus norvegicus [2]): 63.6%

Clc1ccc(OCc2nnc(COc3ccc(-c4ccccc4)cc3)o2)c(Cl)c1
inhibition in vivo (Rattus norvegicus [1]): 29.5% | inhibition in vivo (Rattus norvegicus [2]): 29.5%

Clc1ccc(-c2nnc(COc3ccc(-c4ccccc4)cc3)o2)cc1
inhibition in vivo (Rattus norvegicus [1]): 75% | inhibition in vivo (Rattus norvegicus [2]): 77.3% | inhibition in vivo (Mus musculus): 16.9% | UI (Rattus norvegicus [3]): 1 | Activity (Rattus norvegicus [4]): 5.88 nmol

CCCCNc1nnc(COc2ccc(-c3ccccc3)cc2)s1
inhibition in vivo (Rattus norvegicus [1]): 27.3% | inhibition in vivo (Rattus norvegicus [2]): 27.3%

Clc1ccc(Nc2nnc(COc3ccc(-c4ccccc4)cc3)s2)cc1
inhibition in vivo (Rattus norvegicus [1]): 52.3% | inhibition in vivo (Rattus norvegicus [2]): 54.5%

Fc1ccc(Nc2nnc(COc3ccc(-c4ccccc4)cc3)s2)cc1
inhibition in vivo (Rattus norvegicus [1]): 27.3% | inhibition in vivo (Rattus norvegicus [2]): 29.5%

Cc1ccc(Nc2nnc(COc3ccc(-c4ccccc4)cc3)s2)c(C)c1
inhibition in vivo (Rattus norvegicus [1]): 56.8% | inhibition in vivo (Rattus norvegicus [2]): 56.8%

Sc1nnc(COc2ccc(-c3ccccc3)cc2)n1-c1ccc(Cl)cc1
inhibition in vivo (Rattus norvegicus [1]): 15.9% | inhibition in vivo (Rattus norvegicus [2]): 18.2%

COc1ccc2cc(C(C)c3nnc(COc4ccc(-c5ccccc5)cc4)o3)ccc2c1 (configuration not stated)
inhibition in vivo (Rattus norvegicus [1]): 25% | inhibition in vivo (Rattus norvegicus [2]): 25%

CCCCNc1nnc(COc2ccc(-c3ccccc3)cc2)o1
inhibition in vivo (Rattus norvegicus [1]): 15.9% | inhibition in vivo (Rattus norvegicus [2]): 15.9%

CC(C(=O)O)c1ccc(-c2ccccc2)c(F)c1 (configuration not stated) [FLURBIPROFEN]
inhibition in vivo (Rattus norvegicus [1]): 75% | inhibition in vivo (Rattus norvegicus [2]): 79.5% | inhibition in vivo (Mus musculus): 69.5% | UI (Rattus norvegicus [3]): 1.666 | Activity (Rattus norvegicus [4]): 7.51 nmol

Clc1ccccc1-c1nnc(COc2ccc(-c3ccccc3)cc2)o1
inhibition in vivo (Rattus norvegicus [1]): 59.1% | inhibition in vivo (Rattus norvegicus [2]): 63.6%

Clc1ccc(-c2nnc(COc3ccc(-c4ccccc4)cc3)o2)c(Cl)c1
inhibition in vivo (Rattus norvegicus [1]): 56.1% | inhibition in vivo (Rattus norvegicus [2]): 57.6%

Fc1ccc(Nc2nnc(COc3ccc(-c4ccccc4)cc3)o2)cc1
inhibition in vivo (Rattus norvegicus [1]): 52.3% | inhibition in vivo (Rattus norvegicus [2]): 52.3%

Fc1ccc(-n2c(S)nnc2COc2ccc(-c3ccccc3)cc2)cc1
inhibition in vivo (Rattus norvegicus [1]): 75% | inhibition in vivo (Rattus norvegicus [2]): 79.5% | inhibition in vivo (Mus musculus): 30.5% | UI (Rattus norvegicus [3]): 0.833 | Activity (Rattus norvegicus [4]): 5.34 nmol

Cc1ccccc1-n1c(S)nnc1COc1ccc(-c2ccccc2)cc1
inhibition in vivo (Rattus norvegicus [1]): 56.8% | inhibition in vivo (Rattus norvegicus [2]): 59.1%
